Reference: paper PMC3241894 (ACS chemical biology, 2011)

What was measured:
[1] = tested on: FKBP52 and Hsp90 binding interaction; experiment: pure protein binding assay FKBP52 and Hsp90; set-up: species or system human; details: 100 nM Hsp90, 50 nM GST-FKBP52, 0–10 µM compound
Hsp70 = Hsp70 up-regulation in compound-treated cells; format: cell-based; details: HCT-116 cells, 24 hours
In short: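 HCT-116 cells exposed for 24 h to test compound (0–25 µM), or to 17-AAG (0–200 nM) as reference Hsp90 inhibitor. Cells were then harvested and lysed, and lysates probed for Hsp70 by Western blot with GAPDH as loading control. Experiments were repeated three times, reported as mean ± SEM, and compared by unpaired t-test.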

[2] = tested on: FKBP38 and Hsp90 binding interaction; experiment: pure protein binding assay FKBP38 and Hsp90; set-up: species or system human; details: 100 nM Hsp90, 50 nM GST-FKBP38, 0–10 µM compound
HeLa cells = experiment: Hsp90 over-expression experiments, cell survival; format: cell-based; details: pCMV-Hsp90 vs pCMV control, compound 1 50 µM, 2 5 µM, 17-AAG 100 nM
In short: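 HeLa cells (~30% confluent) were co-transfected by PolyFect with HSP90α and HSP90β plasmids (0.5 µg each) or empty pCMV (1 µg). Hsp90 overexpression was checked by Western blot. After 24 h, cells received DMSO (control), test compound (50 or 5 µM) or 17-AAG (100 nM), and survival was read by CCK-8. Three repeats, mean ± SEM.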

C=CCNC1=C2C[C@@H](C)C[C@H](OC)[C@H](O)[C@@H](C)/C=C(\C)[C@H](OC(N)=O)[C@@H](OC)/C=C\C=C(/C)C(=O)NC(=CC1=O)C2=O [17-AAG, 17-(allylamino)-17-demethoxygeldanamycin]
inhibition of binding between Hsp90 and FKBP52 [1]: do not affect
Hsp70 up-regulation over control (Hsp70): 100%
inhibition of binding between Hsp90 and FKBP38 [2]: do not affect
cytotoxic effect on Hsp90 over-expressing cells relative to control cells (HeLa cells): also true
